Published values gathered from unrelated publications.
Compare with care: the assays were run in different laboratories.
Medium: plasma

COc1nc(-c2cccc(-c3ccccc3)c2C)ccc1CNCCNC(=O)CCCCCCCCCCC(=O)N1CCN(CCNC(=O)c2cc3c(=O)n4cccc(C)c4nc3n(CCc3cccs3)c2=N)CC1 — AUC(0-inf) (male Sprague-Dawley rat; intravenous; 2 mg/kg): 1640 ng·h/mL
O=C1CCC(N2Cc3cc(C4CCN(Cc5ccccc5)CC4)ccc3C2=O)C(=O)N1 (stereo not shown) — AUC(0-inf) (male Sprague-Dawley rat; intravenous; 1 mg/kg): 325 ng·h/mL
CONC(=O)c1cccc2c1cc(C)n2-c1nc2c(c(NCc3ccccc3)n1)CCCN2 — AUC(0-inf) (male Sprague-Dawley rat; intravenous; 1 mg/kg; single dose): 32.5 ng·h/mL
CNC(=O)c1cc(Oc2ccc(NC(=O)Nc3ccc(Cl)c(C(F)(F)F)c3)cc2)ccn1 — AUC(0-inf) (male Sprague-Dawley rat; oral; 100 mg/kg; single dose): 18400 ng·h/mL
C[C@H]1Oc2cc(cnc2N)-c2c(nn(C)c2C#N)CN(C)C(=O)c2ccc(F)cc21 — AUC(0-inf) (male Sprague-Dawley rat; oral; 10 mg/kg; single dose): 3840 ng·h/mL
COc1cc(-c2cc(C(C)=O)n3ccccc23)c(OC)cc1Cn1ccnc1 — AUC(0-inf) (male Sprague-Dawley rat; intravenous; 5 mg/kg): 4300 ng·h/mL
Cc1nc(Nc2ncc(C(=O)Nc3c(C)cccc3Cl)s2)cc(N2CC[C@H](O)C2)n1 — AUC(0-inf) (male Sprague-Dawley rat; oral; 5 mg/kg; single dose): 2.71 µM·h
C=CC(=O)N1CCC([C@@H]2CCNc3c(C(N)=O)c(-c4ccc(Oc5ccccc5)cc4)nn32)CC1 — AUC(0-inf) (Sprague-Dawley rat; oral; 16 mg/kg): 1460 ng·h/mL
CCOc1c([C@H](C)n2nc(C)c3c(N)ncnc32)cc(Cl)c(F)c1[C@@H]1CNC(=O)C1 — AUC(0-inf) (male Sprague-Dawley rat; oral; 2 mg/kg; single dose): 4610 ng·h/mL
COc1ccc(-c2coc3cc(O)cc(O)c3c2=O)cc1 — AUC(0-inf) (rat; intravenous; 2 mg/kg): 683 ng·h/mL
CC[C@H](C)[C@H](NC(=O)[C@@H]1CCCN1C(=O)CNC(=O)[C@H](Cc1ccccc1)NC(=O)[C@H](CC(N)=O)NC(=O)[C@H](CC(N)=O)NC(=O)[C@H](CO)NC(=O)[C@H](CO)NC(=O)[C@H](Cc1c[nH]cn1)NC(=O)[C@H](CCCNC(=N)N)NC(=O)[C@H](CC(C)C)NC(=O)[C@H](Cc1ccccc1)NC(=O)[C@H](CCC(=O)O)NC(=O)[C@H](C)NC(=O)[C@H](CC(C)C)NC(=O)[C@H](CCCNC(=N)N)NC(=O)[C@H](CCC(N)=O)NC(=O)[C@@H](NC(=O)[C@H](C)NC(=O)[C@@H]1CSSC[C@H](NC(=O)[C@H](CCCCN)NC(=O)CC[C@H](NC(=O)CCCCCCCCCCCCCCCCCCC(=O)O)C(=O)O)C(=O)N[C@@H](CC(N)=O)C(=O)N[C@@H]([C@@H](C)O)C(=O)N[C@@H](C)C(=O)N[C@@H]([C@@H](C)O)C(=O)N1)[C@@H](C)O)C(=O)N[C@@H](CC(C)C)C(=O)N1CCC[C@H]1C(=O)N1CCC[C@H]1C(=O)N[C@H](C(=O)N[C@@H](CC(N)=O)C(=O)N[C@H](C(=O)NCC(=O)N[C@@H](CO)C(=O)N[C@@H](CC(N)=O)C(=O)N[C@H](C(=O)N1CCC[C@H]1C(N)=O)[C@@H](C)O)C(C)C)[C@@H](C)O — AUC(0-inf) (male Sprague-Dawley rat; subcutaneous; 30 nmol/kg; single dose): 5 µM·h
COc1ccc(N(Cc2csc(-c3ccccc3)n2)C(=O)CCCCCC(=O)NO)cc1 — AUC(0-inf) (female Sprague-Dawley rat; oral; 30 mg/kg): 32.4 ng·h/mL
Cn1c(=O)c2[nH]cnc2n(C)c1=O — AUC(0-inf) (male Sprague-Dawley rat; intravenous; 22.5 mg/kg): 59400 ng·h/mL
